The structures appear in SMILES notation. Some results are limits rather than exact numbers.

One experiment has as its system TF-1. Description: Cytotoxicity against human erythroleukemia TF1 cells. Type of experiment: functional, cell-based. The method, boiled down:
(§1)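 Dose-response proliferation assay over 0.16 to 20 µM (final) in tissue-culture plates. Cells were incubated 72 h at 37 °C in 5% CO2, and inhibition was read as Alamar Blue conversion by fluorescence at excitation/emission 544/590 nm.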

The test system of the next experiment is BT-20. Description: Cytotoxicity against human breast carcinoma, BT20 cells. Type of experiment: functional, cell-based. The method, boiled down: as §1
The next experiment concerns MAT-Ly-Lu. In words: Cytotoxicity against rat prostate carcinoma, MatLyLu cells. In kind it is functional, cell-based. In short, it runs like this:
as §1

The test system of another experiment is KHOS/NP. Description: Cytotoxicity against human osteosarcoma, KHOS-NP cells. Type of experiment: functional, cell-based. In short, it runs like this:
as §1

The subject of the next experiment is A-431. Description: Cytotoxicity against human epidermoid carcinoma, A431 cells. In kind it is functional, cell-based. The method, boiled down: as §1
Another experiment deals with A-375. Description: Cytotoxicity against human melanoma, A375 cells. Type of experiment: functional, cell-based. In short, it runs like this:
as §1

For the next experiment, the system named is A549. Description: Cytotoxicity against human lung carcinoma, A549 cells. Type of experiment: functional, cell-based. The method, boiled down: as §1
The next experiment has as its system HCT-15. In words: Cytotoxicity against human colon carcinoma, HCT15 cells. Type of experiment: functional, cell-based. The method, boiled down:
as §1

Another experiment has as its system HT-1376. Description: Cytotoxicity against human bladder carcinoma, HT1376 cells. In kind it is functional, cell-based. In short, it runs like this:
as §1

In the next experiment the test system is PA-1. In words: Cytotoxicity against human ovarian teratocarcinoma, PA1 cells. Type of experiment: functional, cell-based. In short, it runs like this:
as §1

The next experiment relates to BUD-8. In words: Cytotoxicity against human fibroblast, BUD8 cells. In kind it is functional, cell-based. The method, boiled down:
as §1

The subject of a further experiment is Ramos. In words: Cytotoxicity against human Burkitt lymphoma, RAMOS cells. In kind it is functional, cell-based. The method, boiled down:
as §1

The test system of the next experiment is Daudi. In words: Cytotoxicity against human Burkitt lymphoma, DAUDI cells. In kind it is functional, cell-based. The method, boiled down:
as §1

Another experiment concerns MES-SA. Description: Cytotoxicity against human uterine sarcoma, MES-SA cells. Type of experiment: functional, cell-based. The method, boiled down:
as §1

In another experiment the test system is MES-SA/Dx5. Description: Cytotoxicity against human uterine sarcoma, MES-SA-Dx5 cells derived from MES-SA. In kind it is functional, cell-based. The method, boiled down:
as §1

In a further experiment the test system is MCF7. Description: Cytotoxicity against human breast carcinoma, MCF7 cells. Type of experiment: functional, cell-based. In short, it runs like this:
as §1

The test system of the next experiment is CTLL. Description: Cytotoxicity against murine cytotoxic T cells, CTLL2. Type of experiment: functional, cell-based. As to conditions: Mus musculus. The method, boiled down: as §1
For experiment [1], the species on record is Rattus norvegicus. Description: Inhibition of blood vessel growth in rat aorta at 10 ug/mL. Type of experiment: functional. The method, boiled down: (§2)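 In vitro angiogenesis assay using rat aorta blood vessel fragments, with compounds dissolved in DMSO. The read-out is percent inhibition of blood vessel growth at each fixed test concentration.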
The species named for experiment [2] is Rattus norvegicus. In words: Inhibition of blood vessel growth in rat aorta at 1 ug/mL. Type of experiment: functional. In short, it runs like this:
as §2

Experiment [3] is filed under the species Rattus norvegicus. In words: Inhibition of blood vessel growth in rat aorta at 0.1 ug/mL. Type of experiment: functional. The method, boiled down: as §2

Consider `COc1ccc2c(CN(C)C)cc3cc(OC)c(OC)cc3c2c1`, for which the 50% inhibitory concentration (IC50) in the experiment with TF-1 was found to be 6.75 µM; in the experiment on BT-20 it was 7.38 µM; with MAT-Ly-Lu it was 17.3 µM; with KHOS/NP, 17.1 µM; with A-431 it was 5.37 µM; in the experiment with A-375, 7.1 µM. The IC50 is 17 µM with A549; 8.27 µM in the experiment with HCT-15; 7.88 µM in the experiment on HT-1376; 4.16 µM with PA-1; above 20 µM in the experiment on BUD-8; 16.6 µM in the experiment with Ramos. Further, the half-inhibitory concentration (IC50) was 15.7 µM in the experiment with Daudi; 9.1 µM with MES-SA; 16.8 µM with MES-SA/Dx5; 18.6 µM in the experiment with MCF7; 3.39 µM in the experiment on CTLL. This compound also showed an inhibition at 10 µg/mL in the experiment filed under Rattus norvegicus [1] of 100%. For the same compound, the inhibition at 1 µg/mL in the experiment filed under Rattus norvegicus [2] turned out to be 22%. For the same compound, at 0.1 µg/mL the inhibition in the experiment filed under Rattus norvegicus [3] was 7%.

One may read the IC50 as the concentration needed to halve the response being measured. A lower IC50 goes with inhibition by little substance. As a reminder, the inhibition is how much of the control response was suppressed.

These data come from ChEMBL document CHEMBL1148553, “C8c-C15 monoseco-analogues of the phenanthroquinolizidine alkaloids julandine and cryptopleurine exhibiting potent anti-angiogenic properties” (Bioorg Med Chem Lett, 2006).
